ChEMBL document CHEMBL4699498 (J Med Chem, 2020)
Active and inactive are the calls of the source. No cut-off for these calls is given here.

Columns and labels:
MCF-10A = assay: Cytotoxicity against human MCF-10A cells assessed as reduction in cell viability incubated for 120 hrs by CCK-8 assay; assay type: cell-based
[1] = target: T1, Protein cereblon/Poly [ADP-ribose] polymerase 1 (Homo sapiens, UniProt P09874+Q96SW2); assay: Protac activity at CRBN/PARP1 in human LNCaP cells assessed as induction of PARP1 degradation at 30 nM incubated for 1 to 24 hrs by Western blot analysis; assay type: cell-based; settings: time hrs 1-24
Target sequence in this assay (P09874 2-1014 limits assumed): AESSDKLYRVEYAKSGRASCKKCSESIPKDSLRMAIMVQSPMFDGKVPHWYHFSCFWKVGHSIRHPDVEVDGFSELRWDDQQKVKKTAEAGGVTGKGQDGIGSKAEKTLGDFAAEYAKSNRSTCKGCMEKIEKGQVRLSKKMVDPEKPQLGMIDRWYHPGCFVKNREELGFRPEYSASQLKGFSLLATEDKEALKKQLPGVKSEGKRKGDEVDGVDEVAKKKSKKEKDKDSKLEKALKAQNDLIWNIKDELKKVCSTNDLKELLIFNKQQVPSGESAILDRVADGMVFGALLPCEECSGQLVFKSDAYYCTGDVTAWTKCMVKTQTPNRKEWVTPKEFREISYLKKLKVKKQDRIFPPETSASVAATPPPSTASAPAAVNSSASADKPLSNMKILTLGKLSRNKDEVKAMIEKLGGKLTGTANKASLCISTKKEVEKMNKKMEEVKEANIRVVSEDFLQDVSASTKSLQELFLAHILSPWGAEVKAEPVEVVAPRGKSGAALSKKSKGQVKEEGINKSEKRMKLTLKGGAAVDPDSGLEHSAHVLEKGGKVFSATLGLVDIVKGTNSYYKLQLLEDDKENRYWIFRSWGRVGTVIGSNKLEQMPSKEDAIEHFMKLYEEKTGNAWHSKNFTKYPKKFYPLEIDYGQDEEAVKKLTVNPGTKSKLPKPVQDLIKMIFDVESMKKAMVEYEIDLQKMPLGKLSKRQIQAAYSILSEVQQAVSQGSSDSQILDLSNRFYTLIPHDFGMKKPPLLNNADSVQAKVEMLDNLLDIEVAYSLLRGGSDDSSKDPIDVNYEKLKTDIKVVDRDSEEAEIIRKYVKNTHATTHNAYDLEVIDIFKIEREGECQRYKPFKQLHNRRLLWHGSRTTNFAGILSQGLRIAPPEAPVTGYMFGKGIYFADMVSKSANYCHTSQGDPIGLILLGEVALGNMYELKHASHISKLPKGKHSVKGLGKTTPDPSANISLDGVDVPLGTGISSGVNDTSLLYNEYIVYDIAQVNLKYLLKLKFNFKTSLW
Target sequence in this assay (Q96SW2 whole entry partner): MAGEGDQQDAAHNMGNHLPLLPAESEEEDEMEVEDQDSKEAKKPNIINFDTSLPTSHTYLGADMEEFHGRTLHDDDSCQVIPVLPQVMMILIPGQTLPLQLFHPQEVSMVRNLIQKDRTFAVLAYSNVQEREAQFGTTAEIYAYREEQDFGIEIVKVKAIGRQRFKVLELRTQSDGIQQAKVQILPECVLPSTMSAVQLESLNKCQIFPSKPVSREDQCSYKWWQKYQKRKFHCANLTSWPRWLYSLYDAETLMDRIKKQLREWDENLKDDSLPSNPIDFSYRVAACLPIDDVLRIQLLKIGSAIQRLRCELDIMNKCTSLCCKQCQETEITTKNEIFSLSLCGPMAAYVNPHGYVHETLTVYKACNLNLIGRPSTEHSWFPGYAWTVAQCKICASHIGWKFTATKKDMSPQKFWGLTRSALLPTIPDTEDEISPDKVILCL

[2] = target: T1, Protein cereblon/Poly [ADP-ribose] polymerase 1; assay: Protac activity at CRBN/PARP1 in human 22Rv1 cells assessed as induction of PARP1 degradation measured after 24 hrs by Western blot analysis; assay type: cell-based
Method in brief: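 The cell line was treated 24 h across a concentration range. PARP1 was measured by western blot against β-tubulin. DC50 is the average of two biologically independent experiments.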
Target sequence in this assay (P09874 whole entry): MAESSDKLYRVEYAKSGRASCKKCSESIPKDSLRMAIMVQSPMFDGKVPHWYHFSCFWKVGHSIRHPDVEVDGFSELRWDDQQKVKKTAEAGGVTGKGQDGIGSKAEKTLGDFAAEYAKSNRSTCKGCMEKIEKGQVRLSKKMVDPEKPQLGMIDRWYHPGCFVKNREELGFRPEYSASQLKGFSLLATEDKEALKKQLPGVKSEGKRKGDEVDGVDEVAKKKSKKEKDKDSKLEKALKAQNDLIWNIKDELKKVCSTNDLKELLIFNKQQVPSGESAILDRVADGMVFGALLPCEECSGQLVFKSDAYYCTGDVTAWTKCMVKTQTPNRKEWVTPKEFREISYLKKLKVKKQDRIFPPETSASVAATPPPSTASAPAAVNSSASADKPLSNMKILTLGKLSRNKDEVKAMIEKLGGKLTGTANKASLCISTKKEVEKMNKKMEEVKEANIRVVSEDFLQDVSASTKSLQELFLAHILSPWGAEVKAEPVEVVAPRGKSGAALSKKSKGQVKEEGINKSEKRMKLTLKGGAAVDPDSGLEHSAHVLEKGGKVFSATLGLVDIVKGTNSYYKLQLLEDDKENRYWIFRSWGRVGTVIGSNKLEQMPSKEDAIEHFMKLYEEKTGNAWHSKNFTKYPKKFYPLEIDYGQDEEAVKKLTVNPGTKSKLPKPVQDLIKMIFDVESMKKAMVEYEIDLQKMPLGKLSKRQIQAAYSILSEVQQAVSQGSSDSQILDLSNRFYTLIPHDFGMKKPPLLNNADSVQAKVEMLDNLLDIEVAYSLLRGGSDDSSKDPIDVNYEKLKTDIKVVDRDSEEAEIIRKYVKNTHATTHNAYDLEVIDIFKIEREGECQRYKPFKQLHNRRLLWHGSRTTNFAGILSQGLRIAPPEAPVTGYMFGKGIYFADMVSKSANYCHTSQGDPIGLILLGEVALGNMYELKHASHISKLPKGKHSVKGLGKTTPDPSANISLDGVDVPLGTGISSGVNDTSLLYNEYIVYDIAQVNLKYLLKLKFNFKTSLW
Target sequence in this assay (Q96SW2 whole entry): as the sequence (Q96SW2 whole entry partner) above

[3] = AUCall in ICR mouse at 25 mg/kg, ip by LC-tandem mass spectrometry analysis; assay type: ADME, organism-based; design: dose 25 mg/kg; settings: in vivo
Method in brief: (§1)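 Female ICR mice (20-23 g, 6-7 weeks old, n = 3) received a single 25 mg/kg intraperitoneal dose formulated in 5% DMSO/15% Solutol HS15/80% D5W. Plasma was sampled at 0.5, 1, 2, 4, 6, 8 and 24 h and protein-precipitated with methanol. Compound was quantified by LC-MS/MS against a standard curve.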

[4] = target: T1, Protein cereblon/Poly [ADP-ribose] polymerase 1; assay: Protac activity at CRBN/PARP1 in human SW-620 cells assessed as induction of PARP1 degradation at 30 nM incubated for 24 hrs in presence of proteasome inhibitor MG132 by Western blot analysis; assay type: cell-based
Target sequence in this assay (P09874 2-1014 limits assumed): as the sequence (P09874 2-1014 limits assumed) above
Target sequence in this assay (Q96SW2 whole entry partner): as the sequence (Q96SW2 whole entry partner) above

HUVEC = assay: Cytotoxicity against HUVEC assessed as reduction in cell viability incubated for 120 hrs by CCK-8 assay; assay type: cell-based; settings: human
[5] = target: T1, Protein cereblon/Poly [ADP-ribose] polymerase 1; assay: Protac activity at CRBN/PARP1 in human SW-620 cells assessed as induction of PARP1 degradation at 30 nM incubated for 24 hrs in presence of NEDD8-activating E1 enzyme inhibitor MLN4924 by Western blot analysis; assay type: cell-based
Target sequence in this assay (P09874 2-1014 limits assumed): as the sequence (P09874 2-1014 limits assumed) above
Target sequence in this assay (Q96SW2 whole entry partner): as the sequence (Q96SW2 whole entry partner) above

[6] = target: Poly [ADP-ribose] polymerase 1 (Homo sapiens, UniProt P09874); assay: Inhibition of recombinant human C-terminal His-tagged PARP1 expressed in Sf9 insect cells preincubated for 20 mins in presence of activated DNA followed by […] addition and further incubated for 2 hrs by chemiluminescence assay
Chain of Poly [ADP-ribose] polymerase 1 (P09874 whole entry): as the sequence (P09874 whole entry) above

[7] = target: T1, Protein cereblon/Poly [ADP-ribose] polymerase 1; assay: Protac activity at CRBN/PARP1 in human PC-3 cells assessed as induction of PARP1 degradation at 30 nM incubated for 1 to 24 hrs by Western blot analysis; assay type: cell-based; settings: time hrs 1-24
Target sequence in this assay (P09874 2-1014 limits assumed): as the sequence (P09874 2-1014 limits assumed) above
Target sequence in this assay (Q96SW2 whole entry partner): as the sequence (Q96SW2 whole entry partner) above

[8] = Plasma concentration in ICR mouse at 25 mg/kg, ip at 1 hr postinjection by LC-tandem mass spectrometry analysis; assay type: ADME, organism-based; method in brief: as §1
[9] = target: T1, Protein cereblon/Poly [ADP-ribose] polymerase 1; assay: Protac activity at CRBN/PARP1 in human SW-620 cells assessed as induction of PARP1 degradation at 30 nM incubated for 24 hrs in presence of 0.1 to 1 uM PARP1 inhibitor olaparib by Western blot analysis; assay type: cell-based
Target sequence in this assay (P09874 2-1014 limits assumed): as the sequence (P09874 2-1014 limits assumed) above
Target sequence in this assay (Q96SW2 whole entry partner): as the sequence (Q96SW2 whole entry partner) above

NCM460 = assay: Cytotoxicity against human NCM460 cells assessed as reduction in cell viability incubated for 120 hrs by CCK-8 assay; assay type: cell-based; settings: ncm460, 120 h
LNCaP = assay: Antiproliferation activity against human LNCAP assessed as cell growth inhibition incubated for 7 days by CCK-8 assay; assay type: functional, cell-based; settings: time 7.0 day
Method in brief: (§2)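 Cells were sub-cultured at least twice and seeded for 24 h before dosing. Compounds came from 10 mM DMSO stocks, given as 10 points of 3-fold serial dilution starting at 10-20 μM. Incubation was about 7 days (Capan-1 13 days) at 37 °C, 5% CO2. Read-out was CCK-8 absorbance at 450 nm, as % growth versus DMSO wells (duplicate wells). IC50 was fitted by nonlinear regression; three independent experiments.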

CAPAN-1 [10] = assay: Induction of DNA damage in human Capan1 cells assessed as increase in gammaH2AX foci formation incubated for 24 hrs by Western blot analysis; assay type: functional, cell-based; settings: dose microM 0.1-10, time 24.0 hrs
Method in brief: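 MDA-MB-436 (BRCA1-/-) or Capan-1 (BRCA2-/-) cells were treated 24 h at the indicated concentrations. Lysis was in RIPA buffer with protease inhibitors, and 20-30 μg protein was run on SDS-PAGE. Blots were probed for γH2AX, with β-tubulin as the loading control, and detected by ECL.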

[11] = target: T1, Protein cereblon/Poly [ADP-ribose] polymerase 1; assay: Protac activity at CRBN/PARP1 in human MDA-MB-468 cells assessed as induction of PARP1 degradation at 30 nM incubated for 1 to 24 hrs by Western blot analysis; assay type: cell-based; settings: time hrs 1-24
Target sequence in this assay (P09874 2-1014 limits assumed): as the sequence (P09874 2-1014 limits assumed) above
Target sequence in this assay (Q96SW2 whole entry partner): as the sequence (Q96SW2 whole entry partner) above

MDA-MB-231 = assay: Antiproliferation activity against human MDA-MB-231 assessed as cell growth inhibition incubated for 7 days by CCK-8 assay; assay type: functional, cell-based; settings: time 7.0 day; method in brief: as §2
SW-620 [12] = assay: Potentiation of MMS induced cytotoxicity against human SW-620 cells preincubated for 1 hr followed by addition of MMS measured after 5 days by CCK-8 assay; assay type: functional, cell-based; settings: dose nM 3-300, time 1.0 hrs
Method in brief: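 SW620 cells (1000/well) were attached for 24 h, then preincubated 1 h with DMSO or a single compound concentration (3, 10, 100 or 300 nM). MMS was then added at 0-15 μg/mL (final concentration not stated). Incubation ran 5 days, followed by CCK-8 read at 450 nm. Growth was expressed as % of DMSO-only wells, mean of three wells.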

[13] = target: T1, Protein cereblon/Poly [ADP-ribose] polymerase 1; assay: Protac activity at CRBN/PARP1 in human MDA-MB-436 cells assessed as induction of PARP1 degradation at 30 nM incubated for 24 hrs in presence of 0.1 to 1 uM PARP1 inhibitor olaparib by Western blot analysis
CAPAN-1 [14] = assay: Antiproliferative activity against human CAPAN-1 cells assessed as cell growth inhibition incubated for 13 days by CCK-8 assay; assay type: functional, cell-based; settings: CAPAN-1, 312 h; method in brief: as §2
[15] = target: T1, Protein cereblon/Poly [ADP-ribose] polymerase 1; assay: Protac activity at CRBN/PARP1 in human PC-3 cells assessed as induction of PARP1 degradation measured after 24 hrs by Western blot analysis; assay type: cell-based
Method in brief: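 Concentration-response over a wide range, 24 h exposure; PARP1 quantified by western blot and normalized to β-tubulin density; DC50 derived from two biologically independent experiments.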
Target sequence in this assay (P09874 whole entry): as the sequence (P09874 whole entry) above
Target sequence in this assay (Q96SW2 whole entry): as the sequence (Q96SW2 whole entry partner) above

[16] = target: T1, Protein cereblon/Poly [ADP-ribose] polymerase 1; assay: Protac activity at CRBN/PARP1 in human SW-620 cells assessed as induction of PARP1 degradation at 30 nM measured after 2 hrs by Western blot analysis
PC-3 = assay: Antiproliferation activity against human PC-3 assessed as cell growth inhibition incubated for 7 days by CCK-8 assay; assay type: functional, cell-based; settings: time 7.0 day; method in brief: as §2
SW-620 [17] = assay: Antiproliferation activity against human SW620 assessed as cell growth inhibition incubated for 7 days by CCK-8 assay; assay type: functional, cell-based; settings: time 7.0 day; method in brief: as §2
Mus musculus = assay: Induction of PARP1 degradation in SW-620 cells xenografted Balb/c mouse at 25 mg/kg, ip at 1 to 24 hrs by Western blotting analysis; assay type: functional, organism-based; settings: time hrs 1-24
Method in brief: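 Male BALB/c nude mice carried subcutaneous SW620 xenografts (6×10^6 cells); at 200-300 mm³ they were randomized. A single 25 mg/kg intraperitoneal dose was given. Tumors were harvested at 1, 3, 6 and 24 h, and vehicle controls at 3 h. Tumors were frozen, ground in liquid nitrogen, and PARP1 was analysed by western blot against β-tubulin.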

With O=C(CCCCCCCCCCC(=O)N1CCN(C(=O)c2cc(Cc3n[nH]c(=O)c4ccccc34)ccc2F)CC1)NCCNc1cccc2c1C(=O)N(C1CCC(=O)NC1=O)C2=O (centres undefined) the Activity (MCF-10A) was “Non-Toxic”, the Activity [1] was “Active” and the DC50 [2] was 0.512 nM. The AUC [3] was 5320 ng·h/mL, the Activity [4] was “inactive” and the Activity (HUVEC) was “Non-Toxic”. For the same molecule, the Activity [5] was “inactive”, the IC50 [6] was 2.3 nM and the Activity [7] was “Active”. For the same molecule, the concentration at 1 h [8] was 1830 nM, the Activity [9] was “inactive” and the Activity (NCM460) was “Non-Toxic”. For the same molecule, the Activity (LNCaP) was “Active”, the Activity (CAPAN-1 [10]) was “Dose-dependent effect” and the Activity [11] was “Active”. The Activity (MDA-MB-231) was “Active”, the Activity (SW-620 [12]) was “Dose-dependent effect” and the Activity [13] was “inactive”. The IC50 (CAPAN-1 [14]) was 56 nM, the DC50 [15] was 0.578 nM and the Activity [16] was “Active”. The Activity (PC-3) was “Active”, the Activity (SW-620 [17]) was “Active” and the Activity (Mus musculus) was “Active”.
